Data as given in the RNAGym collection of RNA variant scans (doi:10.1126/science.aae0568).
This sample holds only a part of the variants without activity.

B1: tRNA (parent)
chain: GUUCCGUUGGCGUAAUGGUAACGCGUCUCCCUCCUAAGGAGAAGACUGCGGGUUCGAGUCCCGUACGGAACG

Variants of: B1
Assay: yeast fitness relative to wild type (ratio to wild type); higher = fitter; tRNA-Arg(CCU), competitive growth, 37 C, YPD
In short: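 Variants of the tRNA-Arg(CCU) gene, chemically synthesised with a 3% per-site mutation rate at 69 sites, were placed at the native genomic locus in Saccharomyces cerevisiae. The pooled strains were competed in YPD at 37°C for 24 hours in six parallel replicates. Gene amplicons from the start population and from each end population were read by 100-nucleotide paired-end sequencing. Darwinian fitness relative to wild type came from changes in genotype frequencies; genotypes needed ≥ 100 starting reads, and estimates < 0.5 were set to 0.5.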

Row | Variant | yeast fitness
1 | A20U U35C C49U C55U U64C | 0.588
2 | A20U U26A C61A A69C | ≤ 0.5
3 | A20U G50A | 0.88
4 | A21C A45U | 0.631
5 | A20U U28A A69U | 0.585
6 | A20U G25A | 1.03
7 | A21C A37C C55G G58A | ≤ 0.5
8 | A21C A45U G52A C62A | ≤ 0.5
9 | A21C C33U C55U A57C C61A | ≤ 0.5
10 | A21C C27U G41A | 0.966
11 | A20U G39C G48C G52C U53A | ≤ 0.5
12 | A21C C31A C33G C46A | ≤ 0.5
13 | A21C A43U | 0.902
14 | A21C A37U G51A | ≤ 0.5
15 | A21C U47A | 0.85
16 | A20U G25A C27U | 0.595
17 | A21C C27A A45U U47G | ≤ 0.5
18 | A21G A36U C49A | ≤ 0.5
19 | A21C C30U G38A | ≤ 0.5
20 | A21C U26G A43C | ≤ 0.5
21 | A21C C34G C46U | ≤ 0.5
22 | A21C C34G C46A | ≤ 0.5
23 | A21C C27U G68U | 0.633
24 | A21C C22U C46U G48A G56A C60A C62A | ≤ 0.5

Row | Variant | yeast fitness
25 | A21C A69C A70U | 0.686
26 | A21C A45U U47A U53A | ≤ 0.5
27 | A20U U28G C33U U35G C60A | ≤ 0.5
28 | A21C A57C C62A | ≤ 0.5
29 | A21C U35A G50C A69C | ≤ 0.5
30 | A21C U28A C31G | ≤ 0.5
31 | A20U G48C C61G C66U | 0.505
32 | A21C C24U A36C | 0.592
33 | A21C C49G | 0.732
34 | A21C C49U | 0.824
35 | A21C C49A | 0.742
36 | A21C U32A C46A | 0.744
37 | A21G A42U C49U G67A | ≤ 0.5
38 | A20U G25A A69C | 0.963
39 | A21C C46A | 0.995
40 | A21C C27U G48C | 0.547
41 | A21C U26C C34G G44A C46A C55G G58A U59C A69U | 0.625
42 | A21C C22G A57G | ≤ 0.5
43 | A21C C33U C61A | 0.593
44 | A21C C31G | 0.657
45 | A21C G44A U47C | 0.51
46 | A21C A45U G52A | 0.503
47 | A21C A42G U54G | 0.555
48 | A21C U26C | 0.785

Row | Variant | yeast fitness
49 | A21C U32A C34A G38A A45U | ≤ 0.5
50 | A21C U64G A69G | 0.504
51 | A20U G38C A65G C66U | ≤ 0.5
52 | A21C A42U G58A | 0.549
53 | A21C G23A A37C U54C A65G | ≤ 0.5
54 | A21G A42U C66U | 0.56
55 | A21C G44C A57G G68C | 0.66
56 | A21C C34U C49U G63A A69U | ≤ 0.5
57 | A21C U54G C55G | 0.585
58 | A21C U32C C46U C66U | 0.585
59 | A21C C34G G41C G67C | 0.653
60 | A21G A40C A42U C46U C49U G51A A65C | 0.732
61 | A21C A45C C49U G67A | ≤ 0.5
62 | A21C U32A C34U | ≤ 0.5
63 | A21G A40G C61U | 0.654
64 | A21C C24A G39A G56C A69U | ≤ 0.5
65 | A21G A36G G51A A69C | ≤ 0.5
66 | A21C G51C | 0.528
67 | A21C G51A | 0.658
68 | A21C C33A C61U | ≤ 0.5
69 | A21C G39A G52C C62U | ≤ 0.5
70 | A21G A37C G38A A65U G68C | ≤ 0.5
71 | A20U U32A C46G | 0.586
72 | A21C A65U G67A | 0.543

Row | Variant | yeast fitness
73 | A21C G23A A37C U54C | ≤ 0.5
74 | A21C A57G A69G | ≤ 0.5
75 | A21C C24U C29U A36C | ≤ 0.5
76 | A21C U28A G38A U59C G67A | ≤ 0.5
77 | A21G A43C C60G G68C | ≤ 0.5
78 | A20U G38A C46A | 0.541
79 | A20U U28C A40U A70U | ≤ 0.5
80 | A21C C22A C24U A36C | ≤ 0.5
81 | A20U U32C G38C A65G | ≤ 0.5
82 | A21C A57U C60U C62U C66U | 0.612
83 | A21C G23A C24U C31U C49U | ≤ 0.5
84 | A21C G39C A42U G48C | ≤ 0.5
85 | A20U G50A A57U | 0.529
86 | A21C C27U G63A A65G | 0.505
87 | A21C G41C | 0.695
88 | A21C A45C U47G C49U | ≤ 0.5
89 | A21C G67U | 0.656
90 | A20U U28C C49U | 0.61
91 | A21G | 1
92 | A21C | 0.973
93 | A21C A70G | 0.861
94 | A21C A70U | 0.894
95 | A20U G48A C61A A65C | ≤ 0.5
96 | A20U U35C A36G | 0.592

Row | Variant | yeast fitness
97 | A21C C24A C31A U47A | ≤ 0.5
98 | A21C C29U A57C A69U | ≤ 0.5
99 | A21C U26C A40G U47C | ≤ 0.5
100 | A21C C30U C31G C33U C61A | ≤ 0.5
101 | A21C C27U C34U G50C G52C C61U | ≤ 0.5
102 | A21C G25C U26G U59G A65C | ≤ 0.5
103 | A21C C66G | 0.609
104 | A21C C66U | 0.757
105 | A21C C33G A37U U64G | 0.617
106 | A21C U28A U32C G68A | ≤ 0.5
107 | A21C G56A A57G C66U | ≤ 0.5
108 | A21C C27A C49G A69C | ≤ 0.5
109 | A21C C31A U32G A40G | ≤ 0.5
110 | A21C G48C G56C | ≤ 0.5
111 | A21C C22A C24U U32A C62G | ≤ 0.5
112 | A20U G25A C66U | 0.761
113 | A21C A69U | 0.827
114 | A21C C27U C61U G68A | ≤ 0.5
115 | A21C U28A A40U C62G C66G | ≤ 0.5
116 | A21G A43C A70U | 0.712
117 | A21C G23A C46G U53C | 0.698
118 | A21C C22G G38C A57C A65U | ≤ 0.5
119 | A21C G23A C24U C31U C49U G67A | ≤ 0.5
120 | A21C U35C A65G | 0.583

Row | Variant | yeast fitness
121 | A20U G51A | 0.811
122 | A21C G23A C49A | ≤ 0.5
123 | A21G A36U A45U C49U U64A A70U | ≤ 0.5
124 | A20U G38A G67C | ≤ 0.5
125 | A21C C22A C30U G48C | ≤ 0.5
126 | A21C C31G C33G G44A C66U | 0.526
127 | A21C C55G A57U G67A | ≤ 0.5
128 | A21C C24A U54A A70C | ≤ 0.5
129 | A21G A40G A70U | 0.609
130 | A21C C29G A36G C46U G58A | 0.535
131 | A21C C55A A57U | 0.535
132 | A20U G38A A70G | 0.516
133 | A20U U35A G38A | 0.613
134 | A21G A42C G67A | 0.662
135 | A21C C62U A65C | 0.654
136 | A21G A42G C66G | ≤ 0.5
137 | A20U G25C U47A C60G | ≤ 0.5
138 | A21C C31A A65C | ≤ 0.5
139 | A21C C34U A65U | ≤ 0.5
140 | A21G A43C A69U A70C | 0.762
141 | A20U G38C C61G A69G | ≤ 0.5
142 | A21C A57U | 0.752
143 | A21G A36G | 0.954
144 | A20U G56A | 0.922

Row | Variant | yeast fitness
145 | A21G A42C A70U | 0.761
146 | A21C U32C C46G C49G | 0.529
147 | A20U G50A A65U | ≤ 0.5
148 | A21C A37G U59G | ≤ 0.5
149 | A21C C49U A69U | 0.61
150 | A21C C30G C55G | ≤ 0.5
151 | A21C C27U C55G | 0.617
152 | A21C C29U C31G A43U A65C | ≤ 0.5
153 | A21C C33U | 0.687
154 | A21C U35A | 0.601
155 | A21C G68C | 0.67
156 | A21C C24G G25C G44A C55G G56A | ≤ 0.5
157 | A21C G25C U26G U59A A70C | 0.559
158 | A21C U32C A40G | 0.557
159 | A20U G25C C60G | 0.676
160 | A21C C29G U59C | ≤ 0.5
161 | A21G A40C A42U C46U C49U G51A A69C | 0.596
162 | A20U G39A G51A U54G A65C A70C | 0.554
163 | A20U U28A G38C A40G U59C | 0.637
164 | A21C C22A A45U G67A | ≤ 0.5
165 | A21C C33U A36G G39A G44A C55G U59C | ≤ 0.5
166 | A21C A43U C49U G68A | ≤ 0.5
167 | A21C C55U A69C | ≤ 0.5
